Assay outcomes: PubChem BioAssay, Sanford-Burnham Center for Chemical Genomics
LMPTP inh: blocks human LMPTP phosphatase; P24666; inhibition, % at 20 µM; 360,000 tested, 0.22% active; recombinant LMPTP-A, OMFP fluorogenic substrate, fluorescence intensity;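 active = compounds that cut the enzyme signal by at least half of the control window in the single-dose screen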
Target sequence (P24666 whole entry, looked up): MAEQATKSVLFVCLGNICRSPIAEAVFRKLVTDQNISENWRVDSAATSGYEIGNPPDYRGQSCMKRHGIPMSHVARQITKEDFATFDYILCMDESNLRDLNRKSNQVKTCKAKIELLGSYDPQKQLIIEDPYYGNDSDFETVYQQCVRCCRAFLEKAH
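Test system – LMPTP-A phosphatase enzyme · Quantity – 0.625 nM LMPTP-A final · Reagent – OMFP substrate, 400 µM final · Dosing – one test concentration per compound, 20 µM, with 3% DMSO overall · Timing – 50 min enzyme reaction at room temperature, protected from light · Detection – fluorescence intensity · Controls – substrate-only low control, DMSO enzyme-plus-substrate high control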
DNMT1 inh: blocks human DNA methyltransferase DNMT1. 360,000 tested, 0.83% active. AID 588458. DNMT1 molecular beacon, Hinp1I cleavage, fluorescence. inhibition (reported as % activation of signal), % at 10 µM. P26358; in the data active = inhibition above about 50%
SUMO1 PPI mod: SUMO1-SIM interaction modulation. AID 602429. 360,000 tested, 0.33% active. P63165. SUMO1 binding to a labelled peptide, TR-FRET, 1 h. inhibition, % at 20 µM; in the data active = inhibition above about 37%
Target sequence (P63165 whole entry, looked up): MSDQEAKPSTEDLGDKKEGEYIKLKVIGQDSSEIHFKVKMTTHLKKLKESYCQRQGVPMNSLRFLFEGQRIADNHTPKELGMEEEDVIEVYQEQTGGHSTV
NadD inh: NadD (S. aureus) enzyme inhibition. purified NadD enzyme, colorimetric absorbance read-out. inhibition, % at 20 µM. 360,000 tested, 0.78% active. AID 602399; in the data active = inhibition above about 26%
Scp-1 inhibitor: blocks human Scp-1 phosphatase activity | Recombinant Scp1, phosphopeptide, malachite green phosphate absorbance | 340,000 tested, 0.88% active | inhibition, % at 20 µM | Q9GZU7;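 active = inhibition above about 50% at 20 µM, limit read from the data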
Target sequence (Q9GZU7 76-261 limits assumed): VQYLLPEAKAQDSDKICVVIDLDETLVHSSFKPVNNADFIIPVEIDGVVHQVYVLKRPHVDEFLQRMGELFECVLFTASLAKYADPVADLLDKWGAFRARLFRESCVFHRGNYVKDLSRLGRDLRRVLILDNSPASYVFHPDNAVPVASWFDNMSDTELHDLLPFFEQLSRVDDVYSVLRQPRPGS
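assay system = SCP-1 phosphatase catalytic domain, residues 76-261 | buffer or medium = 50 mM Tris acetate pH 5.5, 0.005% Tween-20, 10 mM MgCl2 | incubation = enzyme reaction 45 min at room temperature, colour 5 min, stabilisation 30 min | signal = Phosphate-binding colour reagent, absorbance read at 630 nm | measure = % inhibition at 20 µM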
STEP inh: STEP (human) phosphatase inhibition | P54829 | recombinant STEP, OMFP fluorogenic substrate, fluorescence | inhibition, % at 20 µM | 360,000 tested, 0.25% active | AID 588621;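 active = inhibition at 20 µM, scaled per plate between control wells, above about 37%, limit read from the data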
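medium = Bis-Tris buffer pH 6.0, 2.5 mM DTT, 0.005% Tween 20 | test system = STEP (striatal-enriched tyrosine phosphatase) enzyme, cell-free | measure = normalized % inhibition | compound dosing = 20 µM, 1% DMSO | also added = 25 µM OMFP | schedule = reaction 20 min, ambient temperature | measured by = fluorescence read at 480 nm ex / 540 nm em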
NadD inh conf: NadD (S. aureus) inhibition, single concentration confirmation | shares compounds with NadD inh | purified S. aureus NadD, colorimetric enzyme assay | inhibition, % at 20 µM | 2,000 tested, 13% active | AID 624309; in the data active = inhibition mostly above about 42%, no sharp cut-off; inactive = mostly below about 42%
Large screens that a line does not name were inactive (follow-up assays come after a bar, where shown). Shown are actives, neighbours in structure and some others; about 2.3% of the full set was active somewhere.

COCCCNC(=S)NNC(=O)c1cc(C2CC2)nc2ccccc12	none
Cc1occc1C(=O)NCc1ccc2c(c1)OCO2	none
CCOC(=O)c1ccc(NC(=O)C2CCN(S(=O)(=O)CC)CC2)cc1	none
COc1ccc(/C=N/NC(=O)c2nc(-c3ccccc3)cc(-c3ccccc3)n2)cc1	NadD inh 39 | NadD inh conf inactive
Cc1nc(N2CCN(c3ccccn3)CC2)c2c(C)c(C(=O)Nc3ccc(Br)cc3C)sc2n1	NadD inh 30 | NadD inh conf inactive
O=C(N/N=C/c1c[nH]c2ccccc12)c1cc(-c2ccccc2)n[nH]1	none
CCCCCCN1CCN(C2CN(Cc3cn(Cc4ccc(C)cc4)nn3)S(=O)(=O)C2)CC1 (configuration not stated)	none (no result: DNMT1 inh, Scp-1 inhibitor, STEP inh)
COc1cc(C(CC(=O)N2CCCC2)c2c(OC)cc(OC)c3c(-c4ccccc4)cc(=O)oc23)cc(OC)c1OC (configuration not stated)	none
CCCNC(=O)Cn1c(=O)/c(=C\c2ccc(-c3cccc([N+](=O)[O-])c3)o2)s/c1=C\C(=O)C(C)(C)C	NadD inh 35 | NadD inh conf inactive
COc1cc(C#Cc2c(-c3cncn3C)n(C)c3ccc(-c4cnc(OC)nc4)cc23)cc(OC)c1	NadD inh 30 | NadD inh conf inactive
Cc1ccc(NC(=O)CCc2nnc3ccc(NCc4ccco4)nn23)cc1	none
COc1ccc(C)cc1NC(=O)CSc1nnc2ccc(-c3cccnc3)nn12	none
CC(=O)c1cccc(CN2CCCC(C(=O)Nc3ccc(-c4ccco4)cc3)C2)c1 (configuration not stated)	NadD inh 32 | NadD inh conf inactive
O=C(O)c1ccc(OCCN2CCCC2=O)cc1	none
CCN(CC)c1ccc(S(=O)(=O)Nc2cc(Cl)ccc2Cl)cc1NC(=S)NC(=O)C1CCCC1	NadD inh 30.6 | NadD inh conf inactive
Cc1ccccc1C(=O)Nc1cccc(-c2ccc(N3CCOCC3)nn2)c1	none
Nc1ccc2nc(-c3ccc(N)c(Cl)c3)[nH]c2c1	NadD inh 41 | NadD inh conf inactive
CCCN(CCC)S(=O)(=O)c1ccc(C(=O)NNc2nc(-c3ccccc3)c3cc(Br)ccc3n2)cc1	NadD inh 36.0 | NadD inh conf inactive
O=C(Cn1cnc([N+](=O)[O-])c1)Nc1cc(Oc2ccc(Cl)cc2Cl)cc([N+](=O)[O-])c1	NadD inh 32 | NadD inh conf inactive
Cc1cccc(C(=O)OCC(=O)NC(=O)NCc2ccccc2)c1	none
Nc1ccc(O)c(-c2nc3ccccc3s2)c1	NadD inh 63 | NadD inh conf inactive
CC(C)(C)SCCNC(=O)CN(c1ccccc1)S(=O)(=O)c1ccc(F)cc1	none
O=C1NC(c2ccc(Cl)cc2Cl)Oc2ccccc21 (configuration not stated)	none
Cn1c(=O)c(C(=O)CN2CCc3ccccc32)c(N)n(Cc2ccccc2)c1=O	NadD inh 62.5 | NadD inh conf inactive
O=C(/C=C/c1cccc([N+](=O)[O-])c1)NC(=S)Nc1cccc(NC(=O)c2ccccc2Cl)c1	NadD inh 29 | NadD inh conf inactive
CS(=O)(=O)c1ccc(C(=O)Nc2nc(-c3ccco3)c(-c3ccco3)s2)cc1	NadD inh 29 | NadD inh conf inactive
CSc1nc(SCC(=O)O)c2sc3nc(-c4ccccc4)c4c(c3c2n1)CCC4	LMPTP inh 95, DNMT1 inh 97, SUMO1 PPI mod 101, NadD inh 28, Scp-1 inhibitor 60, STEP inh 97 | NadD inh conf inactive
Cc1ccccc1-n1nc2c(c1NC(=O)c1c(-c3ccccc3Cl)noc1C)CSC2	NadD inh 63 | NadD inh conf inactive
NC(=O)c1ccsc1NC(=O)COC(=O)C1CC2CCCC(C1)C2=O (configuration not stated)	none
CCOc1ccc(C2C(C#N)=C(N)N(c3sc4c(c3C#N)CCCC4)C3=C2C(=O)CCC3)cc1 (configuration not stated)	NadD inh 55 | NadD inh conf inactive
